Screening results deposited in PubChem BioAssay by several laboratories.
A selection: hits, their analogues and other compounds. The true share with any hit is near 4.7%.
aSyn UTR inh – MLPCN primary screen, SNCA 5' untranslated region; alpha-synuclein 5'UTR reporter, inhibitor activity; inhibition, % (tested at 7.5 µM); hit rate 0.82% among 300,000; in the data active means inhibition above about 60%;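 further: H4 neuroglioblastoma cells stably carrying SNCA 5'UTR luciferase fusion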
VIM-2 inh – VIM-2 metallo-beta-lactamase inhibitors, primary screen, biochemical, epi-absorbance readout, Pseudomonas aeruginosa enzyme; purified VIM-2, nitrocefin hydrolysis, epi-absorbance fluorescence; inhibition, % at 5.6 µM; hit rate 0.89% among 290,000; AID 1527, 2009;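 active means inhibition above the mean of all tested compounds plus 3 SD, cutoff set per screening run, cut at about 7.5% in these data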;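 further: red hydrolysis product quenches plate fluorescence so inhibitors raise well fluorescence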
Mdm2 MdmX PPI – inhibitors of human Mdm2-MdmX association, primary screen, cell-based, luminescence, split luciferase, SaOS-2, uHTS; inhibition, % at 8 µM; hit rate 3% among 330,000; Protein Mdm4 (Homo sapiens) + E3 ubiquitin-protein ligase Mdm2 (Homo sapiens), …; SaOS-2 split-luciferase Mdm2/MdmX complementation;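 active means inhibition of at least 50% at 8 µM in the primary screen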
Target sequence (O15151 whole entry, looked up): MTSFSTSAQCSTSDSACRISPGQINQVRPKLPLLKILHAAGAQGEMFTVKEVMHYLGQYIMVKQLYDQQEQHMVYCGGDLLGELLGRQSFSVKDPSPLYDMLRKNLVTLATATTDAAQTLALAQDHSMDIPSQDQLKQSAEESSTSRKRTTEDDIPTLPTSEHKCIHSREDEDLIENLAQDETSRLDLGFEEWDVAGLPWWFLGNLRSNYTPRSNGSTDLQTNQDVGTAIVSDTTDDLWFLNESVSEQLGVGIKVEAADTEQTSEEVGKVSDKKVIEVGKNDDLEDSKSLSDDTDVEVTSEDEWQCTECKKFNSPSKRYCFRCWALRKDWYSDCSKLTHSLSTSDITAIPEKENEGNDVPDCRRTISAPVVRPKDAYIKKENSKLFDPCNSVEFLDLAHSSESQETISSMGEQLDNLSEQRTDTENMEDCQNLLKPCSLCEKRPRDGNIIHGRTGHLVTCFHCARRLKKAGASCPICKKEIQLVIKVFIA
Target sequence (Q00987 whole entry, looked up): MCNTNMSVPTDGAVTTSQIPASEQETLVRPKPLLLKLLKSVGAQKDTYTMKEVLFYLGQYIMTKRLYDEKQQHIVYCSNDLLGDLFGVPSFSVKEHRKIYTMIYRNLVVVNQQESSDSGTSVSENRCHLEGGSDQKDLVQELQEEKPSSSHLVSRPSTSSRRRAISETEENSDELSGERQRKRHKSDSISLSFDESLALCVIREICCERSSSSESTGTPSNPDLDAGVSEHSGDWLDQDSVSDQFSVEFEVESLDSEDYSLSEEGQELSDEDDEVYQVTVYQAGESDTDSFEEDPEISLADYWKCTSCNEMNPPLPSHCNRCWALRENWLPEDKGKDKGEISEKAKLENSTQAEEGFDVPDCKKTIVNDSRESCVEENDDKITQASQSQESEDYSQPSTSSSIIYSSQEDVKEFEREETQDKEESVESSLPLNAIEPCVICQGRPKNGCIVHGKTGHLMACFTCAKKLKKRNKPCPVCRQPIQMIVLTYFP
IMP-1 inh – IMP-1 metallo-beta-lactamase inhibitors, primary screen, biochemical, epi-absorbance readout, Pseudomonas aeruginosa enzyme; purified IMP-1, nitrocefin hydrolysis, epi-absorbance fluorescence; inhibition, % at 5.6 µM; hit rate 0.45% among 290,000; AID 1556, 2009;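 active means inhibition above the mean plus 3 SD of all compounds in the same screening run, cut at about 4.5% in these data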
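Test system: recombinant IMP-1 enzyme, purified / Medium: HEPES buffer pH 7.1 with ZnSO4 and Brij 35 / Doses: single dose, 5.6 µM / Times: 25 °C, 15 min preincubation, 25 min reaction / Detection: Epi-absorbance via hydrolysed-nitrocefin quenching of white-plate fluorescence, 480/530 nm, EDTA stop / Evaluation: percent inhibition from optical density relative to buffer-blank wells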
697 NFkB inh – inhibitors of PMA/ionomycin-induced NF-kB reporter, 697 cells, primary screen, B-cell NF-kB inhibitor project, cell-based, luminescence, uHTS; 697 B-cell NF-kB luciferase reporter, 16 h; inhibition, % at 4 µM; hit rate 0.33% among 330,000; AID 435022, 2010; in the data active means inhibition above about 35%
Jurkat NFkB inh – inhibitors of induced NF-kB luciferase reporter, primary screen, TCR NF-kB activation inhibitor project, cell-based, luminescence, uHTS. Jurkat, PMA/ionomycin-induced NF-kB luciferase reporter. inhibition, % at 4 µM. hit rate 0.53% among 330,000; in the data active means inhibition above about 50%
Mdm2-MdmX conf – Mdm2-MdmX complex disruptors, retested hits, confirmation, luminescence, single concentration | shares compounds with Mdm2 MdmX PPI | Mdm2-MdmX binding, luminescent assay | inhibition, % at 8 µM | hit rate 55% among 10,000; in the data active means inhibition above about 40%
FLuc counter – full-length luciferase signal inhibition, confirmation, counter-screen for Mdm2/MdmX interaction inhibitor project, cell-based, single concentration, SaOS-2. inhibition, % at 8 µM. SaOS-2 full-length luciferase counterscreen, luminescence. hit rate 77% among 6,200. AID 504607, 2011. shares compounds with Mdm2 MdmX PPI;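 active means mean inhibition at 8 µM reaching about 37%, which flags the compound as non-specific, limit read from the data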;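 further: p53-null SaOS-2 cells with luciferase driven by a doxycycline-inducible promoter; compound on cells about two nights before reading with doxycycline added after day one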
A number is an active result; n = inactive; x = no result shown.

SMILES	aSyn UTR inh	VIM-2 inh	Mdm2 MdmX PPI	IMP-1 inh	697 NFkB inh	Jurkat NFkB inh	Mdm2-MdmX conf	FLuc counter
CC(C)Oc1ccc(C(=O)Nc2ccc(N3CCCCC3)cc2)cc1	n	n	n	n	n	n	x	x
COc1ccc(CNC(=O)/C=C/c2cc([N+](=O)[O-])ccc2OC(F)F)cc1OC	n	n	n	n	n	n	x	x
O=C(Nc1ccc(F)cc1)c1cc(-c2ccccn2)nc2c(Cl)cccc12	n	n	60	n	n	n	46	62
O=C(C1CC1)N1c2ccccc2Sc2ccccc21	n	n	61	n	n	n	55	75
Cc1cccc(-c2cc3nc(C)cc(NCCCN(C)C)n3n2)c1	n	n	64.7	n	n	n	n	x
Cc1cccc(/C(N)=N/OC(=O)c2ccncc2)c1	n	n	n	n	n	n	x	x
O=C(NNc1cccc(Cl)n1)c1ccccc1CC[N+](=O)[O-]	n	n	92	n	n	n	n	x
Cc1cccc(C(=O)O/N=C(\N)c2ccc(Cl)cc2)c1	n	n	50.8	n	n	n	n	x
Cc1cc(C)c2c(N)c(C(=O)Nc3cccc(C)c3C)sc2n1	n	n	n	n	n	n	x	x
Cc1csc(NC(=O)CSc2nnc3c4ccccc4nc(C(C)(C)C)n23)n1	n	n	69	n	n	n	60	57
CCn1c(=O)c(CCC(=O)NCC2CCCO2)c(C)c2c(C)nn(-c3ccc(C)cc3)c21 (configuration not stated)	n	n	n	n	n	n	x	x
CC(C)c1ccc(/C=C(\NC(=O)c2ccccc2)C(=O)NCCN2CCOCC2)cc1	n	n	n	n	n	n	x	x
C[C@@H]1CN([C@@H](C)CO)C(=O)c2cccc(NC(=O)Nc3ccc(F)cc3)c2O[C@@H]1CN(C)Cc1ccc(Oc2ccccc2)cc1	x	x	76.3	x	n	n	n	x
COc1ccc(/C=C/c2n[nH]c(=O)c(C#N)c2C)cc1	n	n	n	n	n	n	x	x
C=C1C(=O)O[C@H]2[C@H]1[C@@H](O)CC(=C)[C@@H]1CC(=O)[C@@H](C)[C@H]21	n	n	61	n	n	n	n	x
CC(C)CN(C(=O)COC(=O)c1cncc(Br)c1)c1c(N)n(Cc2ccccc2)c(=O)[nH]c1=O	n	n	n	n	n	n	x	x
CCC1CSC(Nc2ccc(C(=O)/C=C/c3ccc(Br)cc3)cc2)=N1 (configuration not stated)	n	n	59.0	n	n	n	n	x
CCOC(=O)/C=c1\s/c(=C\c2c(OC)ccc3ccccc23)c(=O)n1CC(=O)NCC1CCCO1 (configuration not stated)	70.8	n	62.7	n	n	n	64.7	77.1
CC(C)[C@H](NC(=O)C1CCN(S(=O)(=O)c2ccccc2)CC1)C(=O)NCc1ccccc1	n	n	n	n	n	n	x	x
CCCCN(CC)S(=O)(=O)c1ccc(C(=O)N(CCCN(C)C)c2nc3cc(C)cc(C)c3s2)cc1	n	n	71.3	n	n	n	n	x
CCC1Oc2ccccc2N(CC(=O)NCCC2=CCCCC2)C1=O (configuration not stated)	n	n	59.6	n	n	n	n	x
N/C(=N\NC(=O)c1cccs1)c1cc2ccccc2oc1=O	n	n	n	n	n	n	x	x
COc1ccc2nc(NC(=O)C3CCN(S(=O)(=O)c4cccc5nsnc45)CC3)sc2c1	x	n	65	n	n	n	66	39
COc1ccc(NC(=O)c2ccc(Cl)c(NC(=O)c3ccncc3)c2)cc1	n	n	n	n	n	n	x	x
FC(F)Sc1ccc(NC(=S)NC2CCCC2)cc1	n	n	n	n	n	n	x	x
O=C(N/N=C/c1cnc(N2CCCCC2)s1)c1ccc(C(F)(F)F)cc1	n	n	69	n	n	n	58	37
